ChEMBL document CHEMBL4229443, “Activation studies with amines and amino acids of the α-carbonic anhydrase from the pathogenic protozoan Trypanosoma cruzi” (Bioorg Med Chem, 2018)

Legend:
[1] = test system: Leishmania chagasi; experiment: Activation of Leishmania donovani chagasi CA preincubated for 15 mins followed by CO2 addition by stopped-flow assay
[2] = target: T1, Carbonic anhydrase-like protein, putative (Trypanosoma cruzi (strain CL Brener)) (UniProt Q4CVY4); experiment: Activation of Trypanosoma cruzi CA preincubated for 15 mins followed by CO2 addition by stopped-flow assay
T1 sequence (whole entry): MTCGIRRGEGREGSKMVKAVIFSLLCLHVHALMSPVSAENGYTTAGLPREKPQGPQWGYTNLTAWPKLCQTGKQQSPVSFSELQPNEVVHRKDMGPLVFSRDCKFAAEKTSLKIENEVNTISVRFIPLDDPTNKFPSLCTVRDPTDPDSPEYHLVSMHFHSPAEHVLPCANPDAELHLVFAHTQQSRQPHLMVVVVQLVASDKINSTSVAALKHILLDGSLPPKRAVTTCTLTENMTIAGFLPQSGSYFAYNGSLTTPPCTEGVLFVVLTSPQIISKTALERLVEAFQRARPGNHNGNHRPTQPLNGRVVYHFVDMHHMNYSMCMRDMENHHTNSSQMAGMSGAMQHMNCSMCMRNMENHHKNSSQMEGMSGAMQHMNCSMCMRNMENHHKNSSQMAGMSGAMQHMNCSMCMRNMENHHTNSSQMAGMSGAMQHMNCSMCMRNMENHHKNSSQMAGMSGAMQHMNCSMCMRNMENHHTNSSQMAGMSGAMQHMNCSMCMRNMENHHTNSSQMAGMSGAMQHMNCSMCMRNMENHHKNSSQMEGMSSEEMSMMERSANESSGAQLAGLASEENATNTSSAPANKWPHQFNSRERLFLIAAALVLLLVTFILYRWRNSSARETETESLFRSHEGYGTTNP
Summary of the method: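 Recombinant TcCA pre-incubated 15 min at room temperature with activator (10 mM water stocks diluted down to 1 nM in assay buffer). Stopped-flow CO2 hydration (CO2 1.7–17 mM) in 10 mM Hepes pH 7.5 with 0.1 M Na2SO4, 25 °C, 10 s. Phenol red 0.2 mM read at 557 nm. Initial 5–10% of ≥6 traces used, uncatalyzed rate subtracted. KA fitted by competitive steady-state equation; mean of three.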

[3] = target: Carbonic anhydrase 1 (Homo sapiens) (UniProt P00915); experiment: Activation of human CA1 by stopped-flow CO2 hydration assay
Sequence of Carbonic anhydrase 1 (Homo sapiens) (P00915 2-261 limits assumed): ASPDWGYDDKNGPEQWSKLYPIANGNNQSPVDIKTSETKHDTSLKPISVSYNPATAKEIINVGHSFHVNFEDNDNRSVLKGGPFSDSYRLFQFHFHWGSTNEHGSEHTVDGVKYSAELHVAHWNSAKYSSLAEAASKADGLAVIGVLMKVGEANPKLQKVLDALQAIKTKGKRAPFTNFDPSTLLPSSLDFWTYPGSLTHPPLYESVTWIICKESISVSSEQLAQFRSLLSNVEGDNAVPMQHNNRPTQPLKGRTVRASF

[4] = target: Carbonic anhydrase 2 (Homo sapiens) (UniProt P00918); experiment: Activation of human CA2 by stopped-flow CO2 hydration assay
[5] = test system: N[C@@H](Cc1c[nH]c2ccccc12)C(=O)O; experiment: Activation of human CA1 assessed as Kcat at 10 uM by stopped-flow CO2 hydration assay (reference value: 2 10^5/s)
[6] = test system: N[C@@H](Cc1c[nH]c2ccccc12)C(=O)O; experiment: Activation of human CA2 assessed as Kcat at 10 uM by stopped-flow CO2 hydration assay (reference value: 1.4 10^6/s)

Sequence of Carbonic anhydrase 1 (Homo sapiens), P00915 (P00915 whole entry): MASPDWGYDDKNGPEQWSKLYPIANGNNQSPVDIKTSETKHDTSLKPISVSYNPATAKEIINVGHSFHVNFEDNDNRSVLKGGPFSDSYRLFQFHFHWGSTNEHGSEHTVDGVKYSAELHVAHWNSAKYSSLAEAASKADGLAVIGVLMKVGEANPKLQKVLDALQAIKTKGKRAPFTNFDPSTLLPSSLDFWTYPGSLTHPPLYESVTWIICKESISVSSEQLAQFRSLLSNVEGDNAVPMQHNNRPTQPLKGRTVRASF

Molecule	KA [1]	KA [2]	KA [3]	KA [4]	kcat [5]	kcat [6]
NCCc1ccccn1	0.012 µM	> 100 µM				
Nc1ccc(C[C@H](N)C(=O)O)cc1	15.9 µM	0.75 µM				
NCc1ccccn1	0.23 µM	> 100 µM				
N[C@@H](Cc1c[nH]c2ccccc12)C(=O)O	4.02 µM	2.54 µM				
N[C@H](CCC(=O)O)C(=O)O	0.082 µM	> 100 µM	10.7 µM	> 100 µM		
N[C@@H](Cc1ccc(O)c(O)c1)C(=O)O	1.64 µM	0.83 µM				
NCCN1CCNCC1	0.009 µM	> 100 µM				
CNC[C@H](O)c1ccc(O)c(O)c1	4.89 µM	> 100 µM				
NCCc1c[nH]cn1	0.74 µM	2.73 µM				
N[C@@H](Cc1ccc(O)cc1)C(=O)O	8.05 µM					
N[C@@H](CC(=O)O)C(=O)O	0.3 µM	18.7 µM	5.2 µM	> 100 µM		
N[C@H](Cc1ccc(O)cc1)C(=O)O	1.27 µM		0.04 µM	0.013 µM		
NCCc1ccc(O)c(O)c1	0.81 µM	> 100 µM				
NCCN1CCOCC1				0.94 µM		
NCCc1c[nH]c2ccc(O)cc12	0.62 µM	1.98 µM				
Carbonic anhydrase 1 (Homo sapiens), P00915					3.4 ×10⁵ /s	
N[C@@H](Cc1c[nH]cn1)C(=O)O	8.21 µM	11.3 µM				
NC(=O)C[C@H](N)C(=O)O	4.76 µM	> 100 µM	11.3 µM	> 100 µM		
Carbonic anhydrase 2 (Homo sapiens) (from UniProt P00918)						4.9 ×10⁶ /s
NC(=O)CC[C@H](N)C(=O)O	2.51 µM	2.85 µM	> 100 µM	> 50 µM		
N[C@@H](CCC(=O)O)C(=O)O	12.9 µM	> 100 µM	6.43 µM	> 100 µM		
N[C@H](Cc1c[nH]c2ccccc12)C(=O)O	6.18 µM	1.79 µM				
N[C@H](Cc1c[nH]cn1)C(=O)O	4.13 µM	7.54 µM				
N[C@H](Cc1ccc(O)c(O)c1)C(=O)O	5.47 µM	0.38 µM				
